Compound activity (PubChem)
Many of the other results were omitted from the sample, so hits are more common in it than they were.
Ecoli WT expand: blocks growth of wild type E. coli BW25113; OD600 absorbance; AID 710; growth inhibition, % at 100 µM; hit rate 0.15% among 98,000;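 active means growth inhibition above about 50% at one test dose, limit read from the data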;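 further: growth measured after 20 h incubation at 37 °C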
MMP13 inh: MMP13 (human) collagenase inhibition; inhibition, % at 4 µM; P45452; hit rate 0.07% among 65,000; MMP-13 fTHP FRET cleavage, Mca fluorescence;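 active means inhibition above the mean of compound-free control plate wells plus 3 SD, cut at about 14% in these data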;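 further: 0% = DMSO wells and 100% = wells with reference MMP-13 inhibitor after basal subtraction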
Cdc25B inh: human M-phase inducer phosphatase 2 inhibition; inhibition, %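 (compounds tested at 10 µM final in the well)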; P30305; hit rate 0.1% among 65,000; recombinant Cdc25B, OMFP fluorescence Ex485/Em525; in the data active means inhibition above about 50%
Target sequence (P30305 whole entry, looked up): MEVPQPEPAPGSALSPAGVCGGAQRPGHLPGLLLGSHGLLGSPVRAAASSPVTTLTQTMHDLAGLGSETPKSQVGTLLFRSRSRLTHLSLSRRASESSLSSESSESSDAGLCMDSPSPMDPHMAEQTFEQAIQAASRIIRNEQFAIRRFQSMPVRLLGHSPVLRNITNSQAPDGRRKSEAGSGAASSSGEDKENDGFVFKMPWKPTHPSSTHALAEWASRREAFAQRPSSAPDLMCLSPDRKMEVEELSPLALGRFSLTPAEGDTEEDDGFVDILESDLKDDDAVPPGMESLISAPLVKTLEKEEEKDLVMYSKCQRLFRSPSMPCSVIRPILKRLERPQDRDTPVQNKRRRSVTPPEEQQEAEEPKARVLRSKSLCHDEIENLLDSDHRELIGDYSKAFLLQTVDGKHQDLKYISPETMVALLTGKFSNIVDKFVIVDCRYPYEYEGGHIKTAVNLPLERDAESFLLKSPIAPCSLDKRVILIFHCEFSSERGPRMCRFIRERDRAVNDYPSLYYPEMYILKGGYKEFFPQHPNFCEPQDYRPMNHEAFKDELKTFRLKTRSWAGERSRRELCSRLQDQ
DUSP1 inh: blocks human MKP-1 phosphatase activity; recombinant MKP-1, OMFP hydrolysis fluorescence; AID 374; inhibition, %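 (compounds tested at a single concentration somewhere between 10 and 100 µM)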; hit rate 0.15% among 65,000; P28562;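 active means inhibition above about 50%, limit read from the data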;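 further: 0% = DMSO max control wells and 100% = wells with enzyme stopped by NaOH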
HePTP inhibitor: inhibitors of human HePTP phosphatase; recombinant HePTP phosphatase activity, OD absorbance; inhibition, % at 20 µM; P35236; AID 521; hit rate 0.64% among 110,000; in the data active means inhibition above about 50%;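 further: plate controls were vehicle for no effect and reference inhibitor for full effect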
tolC growth inh: growth inhibitors of E. coli BW25113 tolC mutant. OD615. growth inhibition, % at 10 µM (by protocol). hit rate 2.2% among 65,000;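 active means growth inhibition at or above a cutoff equal to the mean over every tested compound plus 3 SD, cut at about 60% in these data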;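 further: growth measured after 20 h incubation at 37 °C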
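Test system: tolC-deleted E. coli BW25113 | Medium: LB with kanamycin 50 µg/mL | Compound dosing: Single concentration, 10 µM final per compound | Schedule: 37 °C, 20 h exposure | Measured by: OD at 615 nm | Evaluation: Percent growth inhibition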
* = called active by the depositor; · = not tested or not shown.

SMILES	Ecoli WT expand	MMP13 inh	Cdc25B inh	DUSP1 inh	HePTP inhibitor	tolC growth inh
CCCCOC(=O)CSc1nnc(-c2cc(OC)c(OC)c(OC)c2)o1	4	0	-7	-25	-2	17
Cc1cccc(-n2ncc3c(NCc4ccc5c(c4)OCO5)ncnc32)c1	0	-2	1	6	5	76*
Cc1cc(N2C(=O)NC(=O)/C(=C\c3ccc(N(C)C)o3)C2=O)ccc1Br	·	·	·	·	-8	·
CCOC(=O)c1cnc(-n2nc(C)cc2C)nc1NCc1ccccc1	3	-6	4	-1	-9	100*
CC1CCCN(C(=O)Cc2ccccc2)C1 (centres undefined)	·	·	·	·	5	·
O=C(NC(NC(=S)Nc1ccccc1)C(Cl)(Cl)Cl)c1ccccc1F (centres undefined)	·	·	·	·	4	·
c1csc(Cn2c(-c3cccs3)nc3ccccc32)c1	-10	-56	-6	12	-2	7
Cc1ccc(-c2nnn(CC(=O)N(Cc3ccco3)C(C(=O)NC(C)(C)C)c3cccs3)n2)o1 (centres undefined)	-5	0	7	16	4	74*
Cc1cc(S(=O)(=O)N2CCN(c3c(C)cccc3C)CC2)ccc1F	-23	0	-5	-10	·	47
CCCc1nnc(NC(=O)c2c(O)c3cccc4c3n(c2=O)CCC4)s1	·	1	6	40	11	10
COc1ccc(-c2nnc(NC(=O)c3ccc(F)cc3)o2)cc1	51*	·	·	·	·	·
CCc1nc2ccccc2c(=O)n1NC(=O)c1c(O)c2cccc3c2n(c1=O)CCC3	0	5	2	27	-4	64*
COc1cccc(-c2cc(C(=O)N3C(C)CCCC3C)no2)c1 (centres undefined)	-1	3	-3	24	-11	68*
CCOC(=O)C1=C(C)NC(=S)NC1c1ccc(OCc2ccc(Cl)cc2Cl)c(OC)c1 (centres undefined)	·	·	·	·	2	·
CCOC(=O)C1=C(C)N(C)C(=O)NC1c1ccc(Cl)c(Cl)c1 (centres undefined)	·	·	·	·	2	·
S=C(c1ccc(-c2ccc(Cl)c(Cl)c2)o1)N1CCOCC1	-5	4	7	12	9	65*
CCOC(=O)CSC1=C(C#N)C(c2ccccc2C)C2=C(CCCC2=O)N1 (centres undefined)	-3	-6	0	-5	-2	-1
Cc1cc(N2CCC(C)CC2)nc(-n2nc(C)cc2C)n1	19	0	-13	3	4	100*
CSc1nc(SCC(=O)NCc2ccco2)c2c3c(sc2n1)COC(C)(C)C3	-3	-7	-12	10	6	18
O=C(OCCCN1CCCCC1)c1ccc(O)cc1	2	0	57*	-32	6	-11
COc1cc(/C=C2\SC(=Nc3ccc(C)c(Cl)c3)NC2=O)ccc1O	·	·	·	·	13	·
CC(=O)Nc1ccc(C(=O)NNC(=O)CCc2ccccc2)cc1	13	·	·	·	·	·
COc1ccc(S(=O)(=O)Nc2ccc(C(=O)Nc3ccccc3)cc2)cc1Br	·	·	·	·	5	·
O=C(O)CCCC(=O)N1CCc2cc(S(=O)(=O)N3CCc4ccccc43)ccc21	2	3	2	17	2	75*
Cc1ccc(-n2c(=O)[nH]cc(C(=O)Nc3ccc4c(c3)OCCO4)c2=O)cc1C	-6	-8	12	44	·	67*
SMILES	Ecoli WT expand	MMP13 inh	Cdc25B inh	DUSP1 inh	HePTP inhibitor	tolC growth inh
COC(=O)C1=C(C)N(c2ccc(Br)cc2)C(=O)/C1=C\c1ccc(O)cc1	·	·	·	·	8	·
CCn1c(SCC(=O)N2c3ccccc3Sc3ccccc32)nnc1-c1ccco1	-11	3	-4	9	-1	32
C=CCN1C(=O)/C(=C\c2ccc(-c3ccc([N+](=O)[O-])cc3Br)o2)C(=O)NC1=S	·	·	·	·	98*	·
O=C(O)C1CC(O)CN1C(=S)Nc1ccccc1 (centres undefined)	·	·	·	·	13	·
CCSc1nnc(NC(=O)CSc2nccn2-c2cccc(C)c2C)s1	4	4	32	10	8	84*
COC(=O)c1ccc(CSc2nc3scc(-c4cccs4)c3c(=O)[nH]2)o1	-18	17*	16	34	12	26
CC(NS(=O)(=O)c1ccc2c(c1)OCCO2)C(=O)O (centres undefined)	·	·	·	·	6	·
CCOC(=O)c1c(C)sc(Sc2ccc(Cl)cc2[N+](=O)[O-])c1OC	-3	·	·	·	102*	·
CCSC1=C(C#N)C(c2ccc(Cl)cc2)C2=C(CCCC2=O)N1 (centres undefined)	-12	0	2	-24	2	96*
Cc1cccc(N2CCN(S(=O)(=O)c3ccc4c(c3)CCN4C(=O)CCC(=O)O)CC2)c1C	-6	-9	9	51*	5	38
Cc1nnc(SC(=O)N2c3ccccc3Sc3ccccc32)s1	-10	3	-19	8	5	69*
CCCc1nc(SCC(=O)N2CCCc3ccccc32)c2c(=O)n(C)c(=O)n(C)c2n1	-9	-4	-6	6	5	78*
CCN1/C(=C/c2ccc3ccccc3[n+]2CC)C=Cc2ccccc21	57*	·	·	·	·	·
